According to PMC9605878 (Cell Chemical Biology, 2022):
Converted amounts (≈) assume the structure as drawn. Where two headings read alike, the source gives them in different places. Values belong to the compound of their own block, whether it stands above or below them.

Experiments:
S. aureus strain RN6390B = experiment: S. aureus MIC, broth microdilution; type: cell-based, Staphylococcus aureus
In short: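 Broth microdilution MIC in Müller–Hinton broth at 37°C; S. aureus also tested in MHB containing 10% FBS.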

S. aureus membranes [1] = experiment: Membrane dipole potential; type: binding, Staphylococcus aureus; conditions: for change in membrane dipole potential: fixed concentration 40 μM, fluorescence ratio R(460/520)
In short: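 Isolated S. aureus membranes labelled with the dipole-potential probe di-8-ANEPPS. Dipole potential change followed as fluorescence ratio R(460/520), at a fixed 40 μM per compound. Kd obtained from binding curves versus compound concentration by the dual-wavelength ratiometric method, with methanol included. Mean of three independent experiments ±SD.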

PqsR = conditions: read-out: PqsR IC50; ref Ilangovan et al., 2013; cited from earlier work
Staphylococcal cells = experiment: Dissipation of transmembrane potential; type: cell-based, Staphylococcus aureus; conditions: 10 μM test compound
In short: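 Staphylococcal cells suspended in 50 mM potassium phosphate buffer, pH 7, with 5 μM DiSC3(5). Fluorescence (ex 650, em 680 nm) monitored over 200 s. Test compound (10 μM) added once signal stabilised. Valinomycin (5 μM) then added for complete depolarisation. Novobiocin and chloramphenicol (10 μg/ml) served as negative controls. Three independent repeats, representative traces.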

[2] = test system: defibrinated rabbit red blood cells; experiment: Haemolytic activity; type: cell-based
In short: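 Defibrinated rabbit blood incubated in PBS for 60 min with test compound or Triton X-100 (positive control). Samples pelleted and supernatant A543 measured. Percent haemolysis calculated relative to the Triton X-100 control.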

[3] = test system: S. aureus strain USA300 JE2; experiment: Membrane permeabilization; type: cell-based, Staphylococcus aureus; conditions: 10 μM, relative to nisin 0.6 μM
In short: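 USA300 JE2 grown overnight in CYGP, washed in 100 mM phosphate buffer pH 7, resuspended to OD600 0.1 and exposed to test compound for 1 h at 37°C. Nisin (0.6 μM) used as positive control. Cell-free supernatant ATP measured by luminescence kit. For PI uptake, cells held in phosphate buffer pH 7 with PI (10 μg/ml), 10 min dark at RT, washed, then read (ex 575/em 630 nm). Mean of three experiments ±SD.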

S. aureus membranes [4] = conditions: read-out: Kd (membrane-active agent); ref Murray et al., 2014; cited from earlier work
Chrome azurol S = type: physicochemical; conditions: 50 μM, PBS pH 7.4
In short: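 PBS (pH 7.4) with test compound (50 μM), or without it as reference, mixed with an equal volume of CAS assay solution. A630 read after 15 min at room temperature. Siderophore units = […].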

[5] = test system: S. aureus SH1000 in mixed biofilm with P. aeruginosa PAO1; experiment: Mixed-species biofilm, S. aureus component; type: cell-based, Staphylococcus aureus; conditions: tobramycin alone (100 μg/mL, 4 h)
In short: (§1)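 GFP-tagged S. aureus SH1000 and mCherry-tagged P. aeruginosa PAO1 grown 16 h in RPMI-1640, diluted 1:100, regrown to OD600 ~0.5, then diluted to OD600 0.1 and 0.01 respectively. S. aureus seeded on glass coverslips for 1 h static, then P. aeruginosa added (10:1). Test compound (100 μM) or DMSO added; 48 h at 37°C. Where required, tobramycin (100 μg/mL) added for a further 4 h. Confocal imaging, biomass quantified per species; 3 experiments ±SD.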

[6] = test system: P. aeruginosa PAO1 in mixed biofilm with S. aureus SH1000; experiment: Mixed-species biofilm, P. aeruginosa component; type: cell-based, Pseudomonas aeruginosa; conditions: tobramycin alone (100 μg/mL, 4 h)
In short: as §1

[7] = S. aureus RN6390B, broth microdilution

SMILES: CCCCCCCCCc1nc2cc(Cl)ccc2c(=O)[nH]1 [Compound 4, 7-Chloro-2-n-nonylquinazolin-4(3H)-one]
MIC (S. aureus strain RN6390B; Staphylococcus aureus, RN6390B): > 100 µM

SMILES: CCCCCCCCCc1nc2cc(F)ccc2c(=O)n1N [Compound 18]
MIC (S. aureus strain RN6390B; [7]): >100 µM

SMILES: CCCCCCCCCc1nc2cc(Cl)ccc2c(=O)n1N [Compound 19]
IC50 (PqsR): 5 µM
DiSC3(5) fluorescence / transmembrane potential (Staphylococcal cells): does not increase fluorescence
MIC (S. aureus strain RN6390B; [7]): >100 µM
hemolytic activity [2]: not hemolytic
change in membrane dipole potential (S. aureus membranes [1]): increased

SMILES: CCCCCCCCCc1nc2cc(F)ccc2c(=O)n1OC [Compound 39]
MIC (S. aureus strain RN6390B; [7]): >100 µM

SMILES: CCCCCCCCCc1nc2cc(Cl)ccc2c(=O)n1CCO [Compound 45, 7-Chloro-3-(2-hydroxyethyl)-2-n-nonylquinazolin-4(3H)-one]
MIC (S. aureus strain RN6390B; [7]): >100 µM
MIC (S. aureus strain RN6390B; Staphylococcus aureus, RN6390B): > 100 µM

SMILES: CCCCCCCCCc1[nH]c2ccccc2c(=O)c1O [Compound C9-PQS, reference compound]
change in membrane dipole potential (S. aureus membranes [1]): little impact

SMILES: CCCCCCCCCCCCCC(=O)C1=C(O)COC1=O [Compound C14-TOA, 3-tetradecanoyltetronic acid]
Kd (S. aureus membranes [4]): 4 µM

SMILES: CCCCCCCc1[nH]c2ccccc2c(=O)c1O [PQS, 2-Heptyl-3-hydroxy-4(1H)-quinolone]
iron-chelating properties (Chrome azurol S): sequestered iron

SMILES: NC[C@H]1O[C@H](O[C@H]2[C@H](O)[C@@H](O[C@H]3O[C@H](CO)[C@@H](O)[C@H](N)[C@H]3O)[C@H](N)C[C@@H]2N)[C@H](N)C[C@@H]1O [tobramycin]
S. aureus biomass [5]: clearly protected
reduction of P. aeruginosa biomass [6]: ~60%

Second part, led by results:

MIC (S. aureus strain RN6390B; [7]): >100 µM
SMILES: CCCCCCCc1nc2ccccc2c(=O)[nH]1 [Compound 1]

MIC (S. aureus strain RN6390B; [7]): >100 µM
change in membrane dipole potential (S. aureus membranes [1]): little impact
SMILES: CCCCCCCCCc1nc2ccccc2c(=O)[nH]1 [Compound 2]

MIC (S. aureus strain RN6390B; Staphylococcus aureus, RN6390B): > 100 µM
SMILES: CCCCCCCC1Nc2ccccc2S(=O)(=O)N1 (stereo not shown) [Compound 5, 3-n-Heptyl-3,4-dihydro-2H-benzo[e][1,2,4]thiadiazine 1,1-dioxide]
S. aureus growth-inhibitory activity (S. aureus strain RN6390B): inactive

MIC (S. aureus strain RN6390B; Staphylococcus aureus, RN6390B): > 100 µM
SMILES: CCCCCCCCCC1Nc2ccccc2S(=O)(=O)N1 (stereo not shown) [Compound 6, 3-n-Nonyl-3,4-dihydro-2H-benzo[e][1,2,4]thiadiazine 1,1-dioxide]
S. aureus growth-inhibitory activity (S. aureus strain RN6390B): inactive

MIC (S. aureus strain RN6390B; [7]): >100 µM
SMILES: CCCCCc1nc2ccccc2c(=O)n1N [Compound 7]

MIC (S. aureus strain RN6390B; [7]): >100 µM
SMILES: CCCCCCCc1nc2ccccc2c(=O)n1N [Compound 8]

MIC (S. aureus strain RN6390B; Staphylococcus aureus, RN6390B): > 100 µM
SMILES: Cc1nc2ccccc2c(=O)n1N [Compound 17, 3-Amino-2-methylquinazolin-4(3H)-one]

MIC (S. aureus strain RN6390B; [7]): >100 µM
SMILES: CCCCCCCCCc1nc2cc(F)c(F)cc2c(=O)n1N [Compound 22]

MIC (S. aureus strain RN6390B; Staphylococcus aureus, RN6390B): 12.5 µM (≈ 4.72 µg/mL)
change in membrane dipole potential (S. aureus membranes [1]): greatest changes in dipole potential
Kd (S. aureus membranes [1]; read-out: Kd (membrane binding), binding curves, di-8-ANEPPS): 5.2 ± 0.3 µM
SMILES: CCCCCCCCCc1nc2cc(Cl)ccc2c(=O)n1CCCCN [Compound 35, 3-(4-Aminobutyl)-7-chloro-2-n-nonylquinazolin-4(3H)-one]
DiSC3(5) fluorescence / transmembrane potential (Staphylococcal cells): increase in fluorescence
cellular ATP loss and PI uptake [3]: significant cellular ATP loss alongside the reciprocal uptake of PI
